Test results taken from ChEMBL document CHEMBL1136304, “Synthesis and structure-activity relationships of thieno[2,3-d]pyrimidine-2,4-dione derivatives as potent GnRH receptor antagonists” (Bioorg Med Chem Lett, 2003).

Test system: not listed separately
Experiment: pKa value was determined
Format: physicochemical
Conditions: not given

SMILES | pKa
CONC(=O)Nc1ccc(-c2sc3c(c2CN(C)Cc2ccccc2)c(=O)n(-c2ccccc2)c(=O)n3Cc2c(F)cccc2F)cc1 [SUFUGOLIX] | 5

Target: T1, Gonadotropin-releasing hormone receptor (Rattus norvegicus, UniProt P30969)
T1 sequence (P30969 whole entry): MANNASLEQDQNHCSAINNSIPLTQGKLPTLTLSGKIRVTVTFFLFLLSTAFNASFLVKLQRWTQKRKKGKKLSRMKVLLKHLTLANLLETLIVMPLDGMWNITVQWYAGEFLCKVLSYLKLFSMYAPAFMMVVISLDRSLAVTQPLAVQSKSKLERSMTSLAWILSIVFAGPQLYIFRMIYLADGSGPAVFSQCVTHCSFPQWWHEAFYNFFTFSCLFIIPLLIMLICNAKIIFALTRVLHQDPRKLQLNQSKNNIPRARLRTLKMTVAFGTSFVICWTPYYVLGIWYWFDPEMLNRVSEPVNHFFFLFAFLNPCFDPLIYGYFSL
Experiment: Binding affinity towards rat Gonadotropin-releasing hormone receptor
Conditions: not given

SMILES | IC50
Cc1cc(-c2c(OCC[C@@H]3CCN3)c3cc(C(=O)Nc4ccncn4)c(Cl)cc3[nH]c2=O)cc(C)c1C | 4 nM

Target: T2, Gonadotropin-releasing hormone receptor (Homo sapiens, UniProt P30968)
T2 sequence (P30968 whole entry): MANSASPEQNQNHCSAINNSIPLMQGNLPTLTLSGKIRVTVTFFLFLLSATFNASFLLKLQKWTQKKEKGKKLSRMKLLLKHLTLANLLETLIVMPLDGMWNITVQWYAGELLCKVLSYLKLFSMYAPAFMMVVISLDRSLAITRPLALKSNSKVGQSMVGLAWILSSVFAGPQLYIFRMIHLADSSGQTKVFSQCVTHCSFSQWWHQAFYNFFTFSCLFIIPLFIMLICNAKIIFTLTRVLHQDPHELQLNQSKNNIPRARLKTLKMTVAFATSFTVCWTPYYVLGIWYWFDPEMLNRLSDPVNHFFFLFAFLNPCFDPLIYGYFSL
Experiment: Binding affinity towards human gonadotropin-releasing hormone receptor
Conditions: not given
In short: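 Cloned human GnRH receptor stably expressed in HEK293 cells, binding measured in a 96-well filtration format. Results expressed as Ki. Key compounds were run in 3–8 independent experiments.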

SMILES | Ki
CN(CCc1ccccc1)Cc1c(-c2ccc([N+](=O)[O-])cc2)sc2c1c(=O)n(-c1ccccc1)c(=O)n2Cc1c(F)cccc1F | 170 nM
CN(Cc1ccccc1)Cc1c(-c2ccc(NC(=O)C(F)(F)F)cc2)sc2c1c(=O)n(-c1ccccc1)c(=O)n2Cc1c(F)cccc1F | 16 nM
CN(C)Cc1c(-c2ccc([N+](=O)[O-])cc2)sc2c1c(=O)n(-c1ccccc1)c(=O)n2Cc1c(F)cccc1F | 640 nM
CN(Cc1ccccc1)Cc1c(-c2ccc([N+](=O)[O-])cc2)sc2c1c(=O)n(-c1ccccc1)c(=O)n2Cc1c(F)cccc1F | 180 nM
CC(C)C(=O)Nc1ccc(-c2sc3c(c2CN(C)Cc2ccccc2)c(=O)n(-c2ccccc2)c(=O)n3Cc2c(F)cccc2F)cc1 | 2.9 nM
CC(C)Nc1ccc(-c2sc3c(c2CN(C)Cc2ccccc2)c(=O)n(-c2ccccc2)c(=O)n3Cc2c(F)cccc2F)cc1 | 88 nM
CN(Cc1ccccc1)Cc1c(-c2ccc(N(C)C)cc2)sc2c1c(=O)n(-c1ccccc1)c(=O)n2Cc1c(F)cccc1F | 61 nM
CN(Cc1ccccn1)Cc1c(-c2ccc([N+](=O)[O-])cc2)sc2c1c(=O)n(-c1ccccc1)c(=O)n2Cc1c(F)cccc1F | 9 nM
CN(Cc1ccccc1)Cc1c(-c2ccc(N)cc2)sc2c1c(=O)n(-c1ccccc1)c(=O)n2Cc1c(F)cccc1F | 36 nM
O=c1c2c(CN3CCNCC3)c(-c3ccc([N+](=O)[O-])cc3)sc2n(Cc2c(F)cccc2F)c(=O)n1-c1ccccc1 | 460 nM
CC(=O)Nc1ccc(-c2sc3c(c2CN(C)Cc2ccccc2)c(=O)n(-c2ccccc2)c(=O)n3Cc2c(F)cccc2F)cc1 | 4.1 nM
CCNc1ccc(-c2sc3c(c2CN(C)Cc2ccccc2)c(=O)n(-c2ccccc2)c(=O)n3Cc2c(F)cccc2F)cc1 | 11 nM
CN(Cc1ccccc1)Cc1c(-c2ccc(NC(=O)CN)cc2)sc2c1c(=O)n(-c1ccccc1)c(=O)n2Cc1c(F)cccc1F | 150 nM
CN(Cc1ccccc1)Cc1c(-c2ccc(NC(=O)CCCN)cc2)sc2c1c(=O)n(-c1ccccc1)c(=O)n2Cc1c(F)cccc1F | 300 nM
CC(C)CNc1ccc(-c2sc3c(c2CN(C)Cc2ccccc2)c(=O)n(-c2ccccc2)c(=O)n3Cc2c(F)cccc2F)cc1 | 17 nM
C[C@H](N)C(=O)Nc1ccc(-c2sc3c(c2CN(C)Cc2ccccc2)c(=O)n(-c2ccccc2)c(=O)n3Cc2c(F)cccc2F)cc1 | 43 nM
CCN(CC)CCN(C)Cc1c(-c2ccc([N+](=O)[O-])cc2)sc2c1c(=O)n(-c1ccccc1)c(=O)n2Cc1c(F)cccc1F | 76 nM
CCCCN(C)Cc1c(-c2ccc([N+](=O)[O-])cc2)sc2c1c(=O)n(-c1ccccc1)c(=O)n2Cc1c(F)cccc1F | 270 nM
CN(CCc1ccccn1)Cc1c(-c2ccc([N+](=O)[O-])cc2)sc2c1c(=O)n(-c1ccccc1)c(=O)n2Cc1c(F)cccc1F | 0.6 nM
COCCN(C)Cc1c(-c2ccc([N+](=O)[O-])cc2)sc2c1c(=O)n(-c1ccccc1)c(=O)n2Cc1c(F)cccc1F | 170 nM
CN(Cc1ccccc1)Cc1c(-c2ccc(NC(=O)CCN)cc2)sc2c1c(=O)n(-c1ccccc1)c(=O)n2Cc1c(F)cccc1F | 360 nM
CC(C)CC(N)C(=O)Nc1ccc(-c2sc3c(c2CN(C)Cc2ccccc2)c(=O)n(-c2ccccc2)c(=O)n3Cc2c(F)cccc2F)cc1 (single isomer, unassigned) | 58 nM

Test system: not listed separately
Experiment: Partition coefficient (logP)
Format: physicochemical
Conditions: octanol/water

SMILES | logP
CONC(=O)Nc1ccc(-c2sc3c(c2CN(C)Cc2ccccc2)c(=O)n(-c2ccccc2)c(=O)n3Cc2c(F)cccc2F)cc1 [SUFUGOLIX] | 6.5
